Test results as given in ChEMBL document CHEMBL3046951, “Volatile constituents from the leaves of Callicarpa japonica Thunb. and their antibacterial activities” (2004).

What was measured:
Assay type in all cases: functional
Bacillus cereus = experiment: Antimicrobial activity against Bacillus cereus ATCC 11778 assessed as growth inhibition rate at 4 mg/l after 72 hr by spectrophotometry; details: ATCC 11778, 72 h, read-out: GI
How it was run: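 Pure volatile compounds (purity >95%; one at 90%) were tested against B. cereus ATCC 11778. The strain was grown at 30 °C in nutrient broth for 24 h, then subcultured for 18 h. Optical density was read in a Bioscreen C every 24 h for 72 h, with 10% Tween 80 as the control.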

Staphylococcus aureus = experiment: Antimicrobial activity against Staphylococcus aureus ATCC 25923 assessed as growth inhibition rate at 4 mg/l after 72 hr by spectrophotometry; details: ATCC 25923, 72 h, read-out: GI
Vibrio parahaemolyticus = experiment: Antimicrobial activity against Vibrio parahaemolyticus ATCC 33844 assessed as growth inhibition rate at 4 mg/l after 72 hr by spectrophotometry; details: ATCC 33844, 72 h, read-out: GI
Escherichia coli = experiment: Antimicrobial activity against Escherichia coli O157:H7 ATCC 43894 assessed as growth inhibition rate at 4 mg/l after 72 hr by spectrophotometry; details: O157:H7 ATCC 43894, 72 h, read-out: GI
Salmonella typhimurium = experiment: Antimicrobial activity against Salmonella enterica subsp. enterica serovar Typhimurium ATCC 14028 assessed as growth inhibition rate at 4 mg/l after 72 hr by spectrophotometry; details: ATCC 14028, 72 h, read-out: GI
How it was run: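 Salmonella Typhimurium ATCC 14028 grown in nutrient broth at 30 °C, precultured 24 h, then subcultured 1:100 for 18 h before testing. Single volatile compounds (>95% pure) were added. OD was read every 24 h over 72 h in a Bioscreen C, with 10% Tween 80 as the comparison control.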

Listeria monocytogenes = experiment: Antimicrobial activity against Listeria monocytogenes ATCC 19111 assessed as growth inhibition rate at 4 mg/l after 72 hr by spectrophotometry; details: ATCC 19111, 72 h, read-out: GI
How it was run: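 L. monocytogenes was grown at 30 °C in tryptic soy broth, subcultured for 18 h, and exposed to pure volatile compounds (>95% purity). Growth was followed by Bioscreen C optical density every 24 h for 72 h against a 10% Tween 80 control.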

Structure (SMILES): CC1=CC[C@@H]2C3C(C(C)C)CCC2(C)[C@@H]13 (stereo partly drawn) [(-)-ALPHA-COPAENE]
- inhibition of growth at 4 µg/mL (Bacillus cereus): 5.9%
- inhibition of growth at 4 µg/mL (Staphylococcus aureus): 5.7%
- inhibition of growth at 4 µg/mL (Vibrio parahaemolyticus): 0%
- inhibition of growth at 4 µg/mL (Escherichia coli): 0%
- inhibition of growth at 4 µg/mL (Salmonella typhimurium): 0.1%
- inhibition of growth at 4 µg/mL (Listeria monocytogenes): 0%
